Data set [1] deals with Mus musculus. The data set can be described thus: Rectal temperature of mice treated with compound in apomorphine (16 mg/kg injected sc 30 min before temp. recording) after its oral administration at 400 mg/kg, 0.5 hr before rectal temperature measurement. The format is functional. Summed up: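 Screening in male Swiss albino mice (20–22 g): 400 mg/kg compound orally; apomorphine 16 mg/kg sc 30 min before recording. Rectal temperature read at 0.5, 2, 4 h after dosing; value reported at time of peak activity (generally 0.5 h). Groups of 8–20 mice; standard errors 1–3% of mean.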

The nature of data set [2]: Dose of compound required in mg/kg to induce lethality in 50% of mice after 14 days. The format is ADME, organism-based. As to conditions: mouse, in vivo. An outline of the steps:
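Male Swiss albino mice, 20–22 g, dosed orally; deaths followed for up to 2 weeks (14 days) after administration. Groups of 8–20 mice.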

Data set [3] is filed under the species Mus musculus. In words: Dose of compound required to reduce apomorphine-induced hypothermia by 50% in mice by hypothermia (Apo 16)test. The format is functional. An outline of the steps: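 Male Swiss albino mice, 20–22 g; apomorphine 16 mg/kg sc 30 min before rectal temperature recording. Compound given orally, tested at time of peak activity (0.5–2 h). […] Groups of 8–20 mice.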

In data set [4] the test system is Mus musculus. The data set can be described thus: Dose required to reduce reserpine induced hypothermia was measured after sc administration of reserpine at 2.5 mg/kg, 18 hr before the rectal-temperature recording in mice. The format is functional. The arrangement: unit: mg/kg. The settings on record: reserpine 2.5 mg/kg sc; route oral. Summed up: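 Male Swiss albino mice, 20–22 g; reserpine 2.5 mg/kg sc 18 h before rectal temperature recording. Compound given orally at time of peak activity, generally 0.5 h before recording. Groups of 8–20 mice.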

The subject of data set [5] is Mus musculus. The data set can be described thus: Compound was evaluated after 24 hr for physostigmine induced lethality upon oral administration 60 min before intraperitoneal injection of physostigmine (0.9 mg/kg) in mice at 200 mg/kg. The arrangement: dose 200 mg/kg, route oral. As to conditions: in vivo. The format is ADME, organism-based. Summed up: (§1)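 Male Swiss albino mice, 20–22 g; compound given orally 60 min before physostigmine 0.9 mg/kg ip. Lethality scored 24 h after physostigmine injection and expressed as % of group dying. Groups of 8–20 mice; significance vs vehicle by χ2.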

Data set [6] concerns Mus musculus. The data set can be described thus: Compound was evaluated after 24 hr for physostigmine induced lethality upon oral administration 60 min before intraperitoneal injection of physostigmine (0.9 mg/kg) in mice at 600 mg/kg. The settings on record: in vivo. The format is ADME, organism-based. Details: dose 600 mg/kg, route oral. An outline of the steps:
as §1

For data set [7], the system named is Mus musculus. In words: Compound was evaluated after 24 hr for physostigmine induced lethality upon oral administration 60 min before intraperitoneal injection of physostigmine (0.9 mg/kg) in mice at 400 mg/kg. The format is ADME, organism-based. Details: dose 400 mg/kg, route oral. The settings on record: in vivo. An outline of the steps:
as §1

The test system of data set [8] is Mus musculus. In words: Compound was evaluated after 24 hr for physostigmine induced lethality upon oral administration 60 min before intraperitoneal injection of physostigmine (0.9 mg/kg) in mice at 25 mg/kg. The format is ADME, organism-based. Details: dose 25 mg/kg, route oral. The settings on record: in vivo. An outline of the steps:
as §1

The record followed here is ChEMBL document CHEMBL1125923, “New dibenzothiadiazepine derivatives with antidepressant activities” (J Med Chem, 1991).

SMILES strings stand for the structures.

In the case of `Cc1cc2c(cc1Cl)N(C(=O)CN1CCN(c3ncccn3)CC1)c1ccccc1N(C)S2(=O)=O`, in data set [1], the Rectal temperature was found to be 32.7 °C. On the same count and under the same terms, the same measure for `CN1c2ccccc2N(C(=O)CNC(C)(C)C)c2ccccc2S1(=O)=O`: 32.2 °C.

In data set [2], `CN(C)CCC(=O)N1c2ccccc2N(C)S(=O)(=O)c2ccccc21` displayed an LD50 at 336 h of 521 mg/kg. Further, in data set [3], the ED50 came to 23.1 mg/kg. In data set [4], this molecule yielded a Min effective dose of more than 100. Further, the Rectal temperature in data set [1] worked out at 36.5 °C. Take `CN(C)CCN1c2ccccc2N(C)S(=O)(=O)c2ccccc21`: the LD50 at 336 h in data set [2] turned out to be 468 mg/kg. Further, the ED50 in data set [3] is more than 100 mg/kg. The molecule further registered a Min effective dose in data set [4] of 100.

In the case of `CN1c2ccccc2N(C(=O)CN2CCCC2)c2ccccc2S1(=O)=O`, the Rectal temperature in data set [1] was found to be 34.2 °C. With `CCN1c2ccccc2N(C(=O)CN(C)C)c2ccccc2S1(=O)=O`, the Rectal temperature in data set [1] was 35.1 °C.

Take `Cc1cc2c(cc1Cl)N(C(=O)CN1CCN(c3ccccc3)CC1)c1ccccc1N(C)S2(=O)=O`: the Rectal temperature in data set [1] turned out to be 34.5 °C. Regarding `Cc1cc2c(cc1Cl)N(C(=O)CN1CCN(CCO)CC1)c1ccccc1N(C)S2(=O)=O`, the Rectal temperature in data set [1] was determined as 34.1 °C. Regarding `CC1CCN(CC(=O)N2c3ccccc3N(C)S(=O)(=O)c3ccccc32)CC1`, the Rectal temperature in data set [1] was found to be 33.2 °C. Consider `CN(C)CCCN1c2ccccc2N(C)S(=O)(=O)c2ccccc21`, for which the median lethal dose (LD50) at 336 h in data set [2] was 655 mg/kg. The 50% effect level in data set [3] (ED50) was put at a dose of 4.9 mg/kg. The same molecule registered a Min effective dose in data set [4] of more than 100.

Turning to `CCCN1c2ccccc2N(C(=O)CN(C)C)c2ccccc2S1(=O)=O`, the Rectal temperature in data set [1] came out at 35.8 °C.

Molecule `CN(C)CC(=O)N1c2cc(Cl)ccc2N(C)S(=O)(=O)c2ccccc21` returned an ED50 in data set [3] of 50.6 mg/kg. Besides, in data set [4], the Min effective dose was more than 100. In addition, the Rectal temperature in data set [1] is 37.4 °C. With `CN1c2ccccc2N(C(=O)CN2CCOCC2)c2ccccc2S1(=O)=O`, in data set [1], the Rectal temperature was 33.9 °C. In data set [2], `Cc1ccc2c(c1)N(C(=O)CN(C)C)c1ccccc1S(=O)(=O)N2C` registered a 50% lethal dose (LD50) at 336 h of 1730 mg/kg. The molecule further registered an ED50 in data set [3] of 14.4 mg/kg. For the same molecule, in data set [4], the Min effective dose was 100. In data set [1], the Rectal temperature is 38.8 °C. For `CCN(CC)CC(=O)N1c2ccccc2N(C)S(=O)(=O)c2ccccc21` the same measures were more than 2000 mg/kg, 23 mg/kg, more than 100 and 37.4 °C. In the case of `CN(C)CC(=O)N1c2ccccc2N(C)S(=O)(=O)c2cc(Cl)ccc21`, the ED50 in data set [3] was 54.5 mg/kg. The molecule also returned a Min effective dose in data set [4] of more than 100. The Rectal temperature in data set [1] amounted to 37.7 °C.

`CNCC(=O)N1c2ccccc2N(C)S(=O)(=O)c2ccccc21` registered an LD50 at 336 h in data set [2] of 789 mg/kg. In data set [3], this molecule displayed an ED50 of 12 mg/kg. In data set [4], this molecule gave a Min effective dose of 100. For the same molecule, the Rectal temperature in data set [1] turned out to be 38.2 °C. As for `CN1c2ccccc2N(C(=O)CN)c2ccccc2S1(=O)=O`, the Rectal temperature in data set [1] turned out to be 36.1 °C. Turning to `Cc1ccc2c(c1)N(C(=O)CN(C)C)c1ccccc1N(C)S2(=O)=O`, the Rectal temperature in data set [1] is 35.2 °C.

With `CN(C)CC(=O)N1c2ccccc2N(C)S(=O)(=O)c2ccc(Cl)cc21`, the Rectal temperature in data set [1] amounted to 35.4 °C. `CN1c2ccccc2N(C(N)=O)c2ccccc2S1(=O)=O`: the Rectal temperature in data set [1] turned out to be 33.8 °C.

`CC(C)NCC(=O)N1c2ccccc2N(C)S(=O)(=O)c2ccccc21`: the Rectal temperature in data set [1] was found to be 34.1 °C.

As for `CN1CCN(CC(=O)N2c3ccccc3N(C)S(=O)(=O)c3ccccc32)CC1`, the Rectal temperature in data set [1] came to 34.4 °C. Consider `CN(C)CC(=O)N1c2ccccc2N(C)S(=O)(=O)c2ccc(C(F)(F)F)cc21`, for which the Rectal temperature in data set [1] was 34.8 °C. Take `CN1c2ccccc2N(C(=O)CN2CCN(CCO)CC2)c2ccccc2S1(=O)=O`: the Rectal temperature in data set [1] came out at 34.4 °C. Same read-out and setting: then `CN(C)C(=O)N1c2ccccc2N(C)S(=O)(=O)c2ccccc21`, with 33.7 °C; and `Cc1cc2c(cc1Cl)N(C(=O)CN1CCN(C)CC1)c1ccccc1N(C)S2(=O)=O`, with 32.5 °C. Consider `COc1ccc2c(c1)N(C(=O)CN(C)C)c1ccccc1N(C)S2(=O)=O`, for which, in data set [1], the Rectal temperature came out at 33.6 °C. In data set [2], `CN(C)CC(=O)N1c2ccccc2N(C)S(=O)(=O)c2ccccc21` registered a 50% lethal dose (LD50) at 336 h of 1920 mg/kg. The Lethality in data set [5] amounted to 95%; in data set [6] it was 90%; in data set [7] it was 95%. The Min effective dose in data set [4] came out at 25. Further, the Rectal temperature in data set [1] was 38.7 °C.

Consider `Cc1cc2c(cc1Cl)N(C(=O)CNC(C)C)c1ccccc1N(C)S2(=O)=O`, for which the Rectal temperature in data set [1] stood at 33.1 °C. Consider `Cc1cc2c(cc1Cl)N(C(=O)CN(C)C)c1ccccc1N(C)S2(=O)=O`, for which the Rectal temperature in data set [1] was 35.8 °C. In the case of `CN(C)CC(=O)N1c2ccc(Cl)cc2N(C)S(=O)(=O)c2ccccc21`, in data set [2], the LD50 at 336 h was determined as 1420 mg/kg. Further, the ED50 in data set [3] was determined as 23.5 mg/kg. Also, the Min effective dose in data set [4] is more than 100. The Rectal temperature in data set [1] worked out at 39.5 °C.

For the molecule `CN(C)CCC=C1c2ccccc2CCc2ccccc21` [AMITRIPTYLINE], in data set [8], the Lethality is given as 37%.

For the molecule `CN(C)CCCN1c2ccccc2CCc2ccccc21` [IMIPRAMINE], in data set [3], the 50% effective dose (ED50) was 3.7 mg/kg. For the same molecule, in data set [4], the Min effective dose came out at 4.

Broadly, the LD50 is the dose expected to kill half of the subjects tested. Usually ED50 stands for the dose at which the effect has come halfway, by size or by number of responders.
